The values below come from ChEMBL document CHEMBL3112521, “Design, synthesis and biological evaluation of (E)-2-(2-arylhydrazinyl)quinoxalines, a promising and potent new class of anticancer agents” (Bioorg Med Chem Lett, 2014).

In experiment [1] the test system is SF-295. The experiment in a line: Cytotoxicity against human SF295 cells assessed as growth inhibition at 5 ug/ml by MTT assay. The class given is functional. The settings on record: read-out: GI. In outline:
(§1)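 Single-concentration MTT screen at 5 µg/mL across SF-295 (glioblastoma), OVCAR-8 (ovary) and HCT-116 (colon) cells. Read-out is percent growth inhibition, reported with sd.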

Experiment [2] deals with OVCAR-8. The experiment in a line: Cytotoxicity against human OVCAR8 cells assessed as growth inhibition at 5 ug/ml by MTT assay. The class given is functional. The settings on record: read-out: GI. In outline:
as §1
(In general: Tetrazolium assays rely on reduction of a dye to a coloured formazan, in cell work by metabolically active cells.)

Experiment [3] deals with HCT-116. The experiment in a line: Cytotoxicity against human HCT116 cells assessed as growth inhibition at 5 ug/ml by MTT assay. The class given is functional. The settings on record: read-out: GI. In outline:
as §1

Experiment [4] concerns SF-295. The experiment in a line: Cytotoxicity against human SF295 cells assessed as growth inhibition by MTT assay. The class given is functional, cell-based. In outline:
(§2)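 Dose-response on HCT-116, OVCAR-8, HL-60 (leukemia) and SF-295 cells, with doxorubicin as positive control. IC50 is taken as the concentration inducing 50% inhibition of cell growth. Data come from three independent experiments, each run in triplicate.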

The test system of the next experiment is HL-60. The experiment in a line: Cytotoxicity against human HL60 cells assessed as growth inhibition by MTT assay. It is filed as functional, cell-based. In outline: as §2
Experiment [5] deals with OVCAR-8. The experiment in a line: Cytotoxicity against human OVCAR8 cells assessed as growth inhibition by MTT assay. It is filed as functional, cell-based. In outline: as §2
Experiment [6] relates to HCT-116. The experiment in a line: Cytotoxicity against human HCT116 cells assessed as growth inhibition by MTT assay. It is filed as functional, cell-based. In outline: as §2

SMILES strings stand for the structures.

As to `Brc1ccccc1/C=N/Nc1cnc2ccccc2n1`, the inhibition of growth at 5 µg/mL in the experiment on SF-295 [1] was 35.2%; with OVCAR-8 [2], 18%; in the experiment on HCT-116 [3] it was 23.6%.
For `Brc1cccc(/C=N/Nc2cnc3ccccc3n2)c1`, in that order: 14.2%, 0% and 0%.
For `Brc1ccc(/C=N/Nc2cnc3ccccc3n2)cc1`, in that order: 33.5%, 18.2% and 23.2%.
As to `O=[N+]([O-])c1ccccc1/C=N/Nc1cnc2ccccc2n1`, the inhibition of growth at 5 µg/mL with SF-295 [1] is 21.9%; in the experiment with OVCAR-8 [2] it was 21.8%; in the experiment with HCT-116 [3], 23%.
As to `O=[N+]([O-])c1cccc(/C=N/Nc2cnc3ccccc3n2)c1`, the inhibition of growth at 5 µg/mL with SF-295 [1] worked out at 23.4%; in the experiment with OVCAR-8 [2], 16.9%; with HCT-116 [3], 21%.
Taken in the same sequence, the figures for `O=[N+]([O-])c1ccc(/C=N/Nc2cnc3ccccc3n2)cc1` were 27%, 40.6% and 18.6%.
Taken in the same sequence, the figures for `Cc1ccccc1/C=N/Nc1cnc2ccccc2n1` were 46.4%, 17.8% and 28.7%.
As for `Cc1cccc(/C=N/Nc2cnc3ccccc3n2)c1`, the inhibition of growth at 5 µg/mL in the experiment with SF-295 [1] came out at 39.8%; in the experiment with OVCAR-8 [2], 39.9%; in the experiment on HCT-116 [3] it was 33.4%.
With `Cc1ccc(/C=N/Nc2cnc3ccccc3n2)cc1`, the results for the inhibition of growth at 5 µg/mL in the experiment on SF-295 [1], in the experiment with OVCAR-8 [2] and in the experiment with HCT-116 [3] were 18.1%, 29% and 19.6%, respectively.
For `N#Cc1cccc(/C=N/Nc2cnc3ccccc3n2)c1`, in that order: 44.5%, 11.5% and 30.7%.
On to `N#Cc1ccc(/C=N/Nc2cnc3ccccc3n2)cc1`, for which the inhibition of growth at 5 µg/mL amounted to 16% with SF-295 [1], 50.9% in the experiment on OVCAR-8 [2] and 31.6% in the experiment on HCT-116 [3].
As a reminder, the IC50 is the midpoint of a concentration-inhibition curve. On to `Oc1ccccc1/C=N/Nc1cnc2ccccc2n1`, for which the IC50 in the experiment with SF-295 [4] is 2.31 µM; in the experiment on HL-60 it was 0.819 µM; in the experiment on OVCAR-8 [5], 3.47 µM; with HCT-116 [6], 4.94 µM. For the same molecule, the inhibition of growth at 5 µg/mL was 61.5% in the experiment on SF-295 [1], 95.4% with OVCAR-8 [2] and 77% in the experiment with HCT-116 [3].
Consider `Oc1cccc(/C=N/Nc2cnc3ccccc3n2)c1`, for which the inhibition of growth at 5 µg/mL with SF-295 [1] came to 27.5%; in the experiment on OVCAR-8 [2], 51.5%; in the experiment on HCT-116 [3], 29.6%.
On to `Oc1ccc(/C=N/Nc2cnc3ccccc3n2)cc1`, for which the inhibition of growth at 5 µg/mL worked out at 39.4% in the experiment with SF-295 [1], 67.3% in the experiment with OVCAR-8 [2] and 20.2% in the experiment with HCT-116 [3].
Turning to `Oc1cccc(/C=N/Nc2cnc3ccccc3n2)c1O`, the IC50 turned out to be 1.26 µM with SF-295 [4], 0.316 µM with HL-60, 1.06 µM with OVCAR-8 [5] and 1.76 µM in the experiment on HCT-116 [6]. The values for the inhibition of growth at 5 µg/mL with SF-295 [1], with OVCAR-8 [2] and in the experiment on HCT-116 [3] were 81.2%, 97.9% and 84%, respectively.
For `COc1ccc(/C=N/Nc2cnc3ccccc3n2)c(O)c1`, the IC50 in the experiment with SF-295 [4] was 15.7 µM; in the experiment with HL-60, 4.19 µM; in the experiment on OVCAR-8 [5], 7.55 µM; in the experiment on HCT-116 [6] it was 14.2 µM. Besides, the values for the inhibition of growth at 5 µg/mL in the experiment with SF-295 [1], in the experiment with OVCAR-8 [2] and in the experiment with HCT-116 [3] were 66.4%, 80.9% and 83.1%, respectively.
Take `O=[N+]([O-])c1ccc(O)c(/C=N/Nc2cnc3ccccc3n2)c1`: the IC50 with SF-295 [4] stood at 2.11 µM; in the experiment with HL-60, 1.75 µM; in the experiment with OVCAR-8 [5], 2.84 µM; with HCT-116 [6], 4.32 µM. In addition, the inhibition of growth at 5 µg/mL amounted to 78.5% with SF-295 [1], 95.6% with OVCAR-8 [2] and 92.1% with HCT-116 [3].
Regarding `C(=N\Nc1cnc2ccccc2n1)/c1ccccc1`, the inhibition of growth at 5 µg/mL in the experiment with SF-295 [1] came to 3.37%; in the experiment on OVCAR-8 [2], 34.5%; in the experiment with HCT-116 [3], 18.4%.
With `Fc1ccccc1/C=N/Nc1cnc2ccccc2n1`, the inhibition of growth at 5 µg/mL in the experiment on SF-295 [1] was 12.8%; in the experiment on OVCAR-8 [2] it was 0%; in the experiment with HCT-116 [3] it was 7.01%.
`Fc1cccc(/C=N/Nc2cnc3ccccc3n2)c1`: the inhibition of growth at 5 µg/mL in the experiment on SF-295 [1] is 8.36%; with OVCAR-8 [2], 5.59%; in the experiment on HCT-116 [3], 10.8%.
Consider `Clc1ccccc1/C=N/Nc1cnc2ccccc2n1`, for which the values for the inhibition of growth at 5 µg/mL with SF-295 [1], in the experiment on OVCAR-8 [2] and in the experiment on HCT-116 [3] were 31.9%, 9.09% and 12.1%, respectively.
Taken in the same sequence, the figures for `Clc1cccc(/C=N/Nc2cnc3ccccc3n2)c1` were 33.2%, 0% and 0%.
Taken in the same sequence, the figures for `Clc1ccc(/C=N/Nc2cnc3ccccc3n2)cc1` were 44.5%, 41.7% and 10.2%.
For `Clc1cccc(/C=N/Nc2cnc3ccccc3n2)c1Cl`, the IC50 with SF-295 [4] worked out at 6.21 µM; in the experiment on HL-60, 10.8 µM; in the experiment on OVCAR-8 [5] it was 6.19 µM; in the experiment on HCT-116 [6] it was 7.01 µM. The inhibition of growth at 5 µg/mL with SF-295 [1] was determined as 84.3%; with OVCAR-8 [2], 100%; with HCT-116 [3], 97.5%.
Take `Clc1cccc(Cl)c1/C=N/Nc1cnc2ccccc2n1`: the inhibition of growth at 5 µg/mL in the experiment on SF-295 [1] was 52%; with OVCAR-8 [2] it was 53.5%; in the experiment with HCT-116 [3] it was 71.2%.
Take `Clc1ccc(/C=N/Nc2cnc3ccccc3n2)c(Cl)c1`: the inhibition of growth at 5 µg/mL with SF-295 [1] was 28.5%; with OVCAR-8 [2], 4.9%; in the experiment with HCT-116 [3], 16.5%.
On to `Clc1ccc(/C=N/Nc2cnc3ccccc3n2)cc1Cl`, for which the values for the inhibition of growth at 5 µg/mL in the experiment on SF-295 [1], with OVCAR-8 [2] and in the experiment on HCT-116 [3] were 37.8%, 0% and 0.5%, respectively.
As to `COc1cccc2c1C(=O)c1c(O)c3c(c(O)c1C2=O)C[C@@](O)(C(=O)CO)C[C@@H]3O[C@H]1C[C@H](N)[C@H](O)[C@H](C)O1` [DOXORUBICIN], the IC50 in the experiment on OVCAR-8 [5] came out at 0.488 µM; with HCT-116 [6], 0.23 µM.
